Reference: ChEMBL document CHEMBL1145988, “A conformationally locked analogue of the anti-HIV agent stavudine. An important correlation between pseudorotation and maximum amplitude” (J Med Chem, 2003)

Tests used:
[1] = system: MT4; experiment: Effective concentration required to protect MT-4 cells against cytopathogenicity of HIV-1 LAI; assay type: functional, cell-based; conditions: Homo sapiens
Method in brief: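 MT-4 cells (3×10^4) exposed to 100 TCID50 HIV-1 LAI and cultured with compound. Viability read by MTT assay on day 5. EC50 taken as 50% protection against cytopathogenicity; duplicate assays.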

[2] = system: CCRF-CEM; experiment: Effective concentration required to protect Human T-Lymphocyte (CEM) cells against cytopathogenicity of HIV-1 (IIIB); assay type: functional, cell-based
Method in brief: (§1)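 CEM cells at 4.5×10^5 cells/mL infected with 100 CCID50/mL of HIV-1 or HIV-2, then mixed 1:1 with compound dilutions (final 200, 40, 8, 0.32, 0.062 μg/mL) and held at 37 °C. Syncytia counted microscopically after 4–5 days. EC50 is the concentration preventing syncytium formation by 50%.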

[3] = system: MT2; experiment: Effective concentration required to protect MT-2 cells against cytopathogenicity of HIV-1 LAI; assay type: functional, cell-based; conditions: Homo sapiens
Method in brief: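 MT-2 cells (2×10^3) challenged with 100 TCID50 HIV-1 LAI and cultured with compound. MTT read-out on day 7 gives EC50 for 50% protection; run in duplicate.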

[4] = Effective concentration required to inhibit P24 antigen production in PHA-PBM cells exposed to HIV-1 LAI; assay type: functional, cell-based; conditions: Homo sapiens, PBMC
Method in brief: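 PHA-stimulated PBM cells at 1×10^6/mL exposed to 50 TCID50 HIV-1 LAI with 10-fold serial drug dilutions, triplicate. p24 antigen measured by radioimmunoassay after 7 days of culture. EC50 set against p24 in drug-free controls.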

[5] = system: CCRF-CEM; experiment: Effective concentration required to protect activity Human CEM/TK- cells against cytopathogenicity of HIV virus; assay type: functional, cell-based
[6] = system: CCRF-CEM; experiment: Effective concentration required to protect Human T-Lymphocyte (CEM) cells against cytopathogenicity of HIV-2 (ROD); assay type: functional, cell-based; method in brief: as §1
[7] = system: CCRF-CEM; experiment: Cytostatic concentration required to inhibit Human T-Lymphocyte (CEM) cells proliferation caused by HIV-1 (IIIB); assay type: functional
Method in brief: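 CEM cell proliferation measured; value is concentration inhibiting proliferation by 50%.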

[8] = target: Human immunodeficiency virus type 1 reverse transcriptase (Human immunodeficiency virus 1, UniProt Q72547); experiment: Inhibitory concentration required against Reverse transcriptase (RT)
Method in brief: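 Wild-type HIV-1 RT (1.0 μg) extends -47 primer annealed to single-stranded M13mp18 DNA. Run 30 min at 37 °C, then TCA-precipitated, filtered, scintillation counted; duplicate.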

| Structure (SMILES) | EC50 [1] | EC50 [2] | EC50 [3] | EC50 [4] | EC50 [5] | EC50 [6] | CC50 [7] | IC50 [8] |
| --- | --- | --- | --- | --- | --- | --- | --- | --- |
| Cc1cn([C@H]2C=C[C@]3(CO)C[C@H]23)c(=O)[nH]c1=O | 6900 nM | 960 nM | 6100 nM | 60 nM | > 250000 nM | 1450 nM | > 250000 nM |  |
| Cc1cn([C@H]2C[C@H](N=[N+]=[N-])[C@@H](CO)O2)c(=O)[nH]c1=O [ZIDOVUDINE] | 20 nM |  | 30 nM |  |  |  |  |  |
| Cc1cn([C@H]2C=C[C@@H](CO)O2)c(=O)[nH]c1=O [STAVUDINE] | 710 nM | 210 nM | 1800 nM | 40 nM | 27000 nM | 400 nM | 93000 nM |  |
| Cc1cn([C@H]2C=C[C@]3(COP(=O)(O)OP(=O)(O)OP(=O)(O)O)C[C@H]23)c(=O)[nH]c1=O |  |  |  |  |  |  |  | 650 nM |
| Cc1cn([C@H]2C=C[C@@H](COP(=O)(O)OP(=O)(O)OP(=O)(O)O)O2)c(=O)[nH]c1=O |  |  |  |  |  |  |  | 80 nM |
